# Compound activity deposited in PubChem BioAssay by several laboratories.
# NOD2 RIPK2 PPI = blocks binding of human NOD2 to RIPK2 | inhibition, % at 4.98 µM | O43353 | hit rate 0.38% among 360,000 | CHO BLA complementation NOD2-RIPK2, CCF4 ratio; in the data active means inhibition above about 21%;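 further: 0% = vehicle only and 100% = reference blocker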
# TLR9-MyD88 block = TLR9-MyD88 interaction inhibition; hit rate 0.21% among 340,000; Q9NR96+Q99836; inhibition, % at 4.98 µM; CHO BLA complementation TLR9-MyD88, CCF4 FRET ratio;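 active means inhibition above the mean over all tested compounds plus 3 SD, cut at about 21% in these data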;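 further: 0% = DMSO only wells and 100% = clavulanate BLA inhibitor control wells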
# SKN-1 block = inhibitors of C. elegans SKN-1; hit rate 0.49% among 360,000; inhibition, % at 21.8 µM; C. elegans VP596 Pgst-4::GFP/RFP ratio, acrylamide-induced, 24 h;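 active means interference check ratio from 0.5 to 1.5 plus GFP to RFP signal ratio inhibition reaching or exceeding a fixed threshold, cut at about 30% in these data, passing the limit was not always enough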
# MT1-MMP act inh = inhibitors of human MT1-MMP activation; P50281; HT1080 RFP-PRO-GFP cells, GFP/RFP ratio fluorescence, overnight; percent of plate control window, DMSO zero; GFP/RFP ratio change, % at 20 µM; hit rate 0.061% among 360,000;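 active means GFP/RFP ratio change of at least 30% with cell ATP level not reduced by more than half and red fluorescence within 50% of control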
#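 Assay system – RFP-PRO-GFP reporter HT1080 cells · Compound dosing – single dose of 20 µM compound, 1% DMSO final · Incubation – overnight compound exposure at 37 °C · Measure – GFP/RFP fluorescence ratio · Benchmarks – DMSO wells and RFP-L50D-GFP cells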
# TLR4-MyD88 BLA = inhibitors of human TLR4-MyD88 binding | hit rate 0.18% among 200,000 | HeLa CL3-4 TLR4/MyD88 BLA complementation, FRET ratio | inhibition, % at 8.4 µM | O00206+Q99836; in the data active means inhibition above about 25%;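 further: 0% = vehicle and 100% = reference inhibitor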
# Target sequence (O00206 whole entry, looked up): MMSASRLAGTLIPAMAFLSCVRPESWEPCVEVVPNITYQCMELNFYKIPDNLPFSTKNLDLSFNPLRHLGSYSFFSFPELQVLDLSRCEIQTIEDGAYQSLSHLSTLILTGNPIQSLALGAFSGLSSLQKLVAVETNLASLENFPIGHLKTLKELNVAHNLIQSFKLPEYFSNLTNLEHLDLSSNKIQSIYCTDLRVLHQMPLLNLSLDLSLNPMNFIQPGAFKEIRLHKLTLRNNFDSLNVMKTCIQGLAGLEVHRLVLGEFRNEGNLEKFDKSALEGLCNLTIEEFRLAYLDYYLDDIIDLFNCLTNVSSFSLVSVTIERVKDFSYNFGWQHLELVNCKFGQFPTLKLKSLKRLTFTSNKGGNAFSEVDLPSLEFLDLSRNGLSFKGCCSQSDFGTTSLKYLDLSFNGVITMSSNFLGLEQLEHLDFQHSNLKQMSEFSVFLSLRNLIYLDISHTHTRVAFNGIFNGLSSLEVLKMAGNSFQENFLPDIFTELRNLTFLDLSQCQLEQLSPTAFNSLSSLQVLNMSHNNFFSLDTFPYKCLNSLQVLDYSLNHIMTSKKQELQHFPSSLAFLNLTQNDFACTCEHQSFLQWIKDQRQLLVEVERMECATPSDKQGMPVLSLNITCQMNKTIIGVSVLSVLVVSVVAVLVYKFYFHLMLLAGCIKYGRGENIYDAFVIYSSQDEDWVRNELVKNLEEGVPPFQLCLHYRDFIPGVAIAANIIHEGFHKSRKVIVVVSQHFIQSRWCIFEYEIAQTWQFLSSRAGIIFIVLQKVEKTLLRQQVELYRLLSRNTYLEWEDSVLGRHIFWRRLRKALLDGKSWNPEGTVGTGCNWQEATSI
# Target sequence (Q99836 whole entry, looked up): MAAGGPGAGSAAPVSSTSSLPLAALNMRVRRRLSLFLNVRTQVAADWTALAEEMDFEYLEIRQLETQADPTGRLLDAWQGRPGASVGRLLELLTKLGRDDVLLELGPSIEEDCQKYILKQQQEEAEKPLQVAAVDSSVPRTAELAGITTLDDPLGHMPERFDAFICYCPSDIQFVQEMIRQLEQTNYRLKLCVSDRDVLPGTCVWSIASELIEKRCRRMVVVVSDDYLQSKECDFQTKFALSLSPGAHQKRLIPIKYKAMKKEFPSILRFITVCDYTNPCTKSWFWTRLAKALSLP
# NOD2 RIPK2 conf = confirmation of human NOD2-RIPK2 interaction inhibitors; shares compounds with NOD2 RIPK2 PPI; CHO cells, NOD2-RIPK2 BLA complementation, CCF4 FRET; inhibition, % at 4.98 µM; hit rate 70% among 1,200; AID 624370;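 active means mean inhibition across replicates above a set limit taken from the earlier primary screen, cut at about 21% in these data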;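 further: 0% = DMSO-only wells and the high end = clavulanate BLA-blocked wells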
# NOD2 BLA counter = hits BLA reporter in NOD2-RIPK2 inhibitor counterscreen. shares compounds with NOD2 RIPK2 PPI. CHO BLA reporter, CCF4 FRET ratio. inhibition, % at 4.98 µM. hit rate 57% among 1,200. AID 624371;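 active means mean inhibition above the low-control mean inhibition plus three low-control SD, cut at about 11% in these data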;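 further: 0% = DMSO only wells and 100% = clavulanate high control wells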
# Active calls of the source: *; nt = not tested or not shown; + = active, no number. Sampled rows, rich in hits. Any-hit rate of the full collection: about 0.99%.
SMILES,NOD2 RIPK2 PPI,TLR9-MyD88 block,SKN-1 block,MT1-MMP act inh,TLR4-MyD88 BLA,NOD2 RIPK2 conf,NOD2 BLA counter
COc1ccc(C(CCN2CCOCC2)c2c(O)cc(OC)cc2OC)cc1 (stereo not drawn),-6,-5,-13,-2,nt,nt,nt
COc1cc(OC)c(C2C(C#N)=C(C)NC(C)=C2C#N)c(C(=O)O)c1,-6,-2,15,2,nt,nt,nt
COc1cc(NC(=O)C2CC(=O)N(CCc3ccc(F)cc3)C2)cc(OC)c1OC (stereo not drawn),-6,4,-4,2,nt,nt,nt
O=[N+]([O-])c1ccc(N/N=C/c2cccc(O)c2)cc1,22*,7,21,-16,nt,24*,32*
O=C(N/N=C/c1ccc(Cl)cc1Cl)c1ccncc1,6,8,2,2,nt,nt,nt
COc1ccc(NC(=O)C(c2ccc(C(F)(F)F)cc2)n2c(=O)c(-c3cc4ccccc4[nH]3)nc3ccccc32)cc1 (stereo not drawn),41*,nt,11,-11,nt,38*,64*
O=C(Nc1cccc(N2C(=O)C=CC2=O)c1)c1cccs1,22*,30*,2,-1,nt,74*,12*
CS(=O)(=O)c1ccc(C(=O)OCc2nnc(-c3ccccc3)o2)cc1[N+](=O)[O-],21*,20,-1,0,-6,55*,6
O=C(Nc1ccc(S(=O)(=O)N2CCCC2)cc1)c1ccc([N+](=O)[O-])o1,23*,2,0,7,nt,27*,21*
CCOC(=O)C1=C(C)Nc2sc(C(=O)c3ccc(C)cc3)c(N)c2C1c1ccc(C(=O)OC)cc1 (stereo not drawn),42*,18,11,-10,14,9,17*
O=C1NC(Cc2ccccc2)C(=O)N1Cc1ccccc1 (stereo not drawn),-8,-2,-8,0,nt,nt,nt
COc1cccc(NC(=O)NC2(C(=O)N3CCN(C)CC3)CCCCC2)c1,3,5,-7,-1,nt,nt,nt
CC(C)CN(C(=O)COC(=O)C1c2ccccc2Oc2ccccc21)C1CCS(=O)(=O)C1 (stereo not drawn),-14,-2,-5,1,-11,nt,nt
O=C(Cc1cccc2ccccc12)N1CCCc2ccccc21,24*,0,1,-12,10,11,6
N#CCOc1nc(N2CCOCC2)nc(N2CCOCC2)n1,-1,0,15,13,4,nt,nt
NS(=O)(=O)c1ccc(NC(=O)C2C3C=CC(C3)C2C(=O)O)cc1 (stereo not drawn),-2,7,-2,-2,-2,nt,nt
CN(C)c1ccc(C=Cc2nccc3ccccc23)cc1,75*,nt,48,11,nt,37*,46*
COc1cccc(C(=O)N2CCC(CCC(=O)Nc3cccc(C)c3)CC2)c1,14,-7,6,4,nt,nt,nt
O=C1c2ccc([N+](=O)[O-])cc2C(=O)N1c1ccc(Cl)cn1,-7,-22,-1,-3,10,nt,nt
COC(=O)C1=C(C)N=c2s/c(=C/c3ccoc3)c(=O)n2C1c1ccccc1 (stereo not drawn),1,-16,6,-13,0,nt,nt
Clc1ccc(/C=C\c2nccc3c2[nH]c2ccccc23)cc1,-57,-74,-1,-8,-107,nt,nt
CCc1nnc(NC(=O)c2nc(S(=O)(=O)Cc3cccc(C)c3)ncc2Cl)s1,34*,7,-7,-10,nt,28*,19*
Cc1ccc(S(=O)(=O)Nc2cccc3cccnc23)cc1,38*,36*,-23,2,17,59*,25*
COC(=O)[C@]12CCCCC=C1N(CCc1ccc(OC)c(OC)c1)C(=O)[C@H](CC(=O)NCc1ccc(C)o1)C2,2,nt,10,-2,nt,nt,nt
CN1CCN(C2CC(=O)N(c3ccc4c(c3)OCCO4)C2=O)CC1 (stereo not drawn),24*,-6,-25,4,-4,-1,-2
SMILES,NOD2 RIPK2 PPI,TLR9-MyD88 block,SKN-1 block,MT1-MMP act inh,TLR4-MyD88 BLA,NOD2 RIPK2 conf,NOD2 BLA counter
C(=C\c1ccco1)/C1=NN(c2ccccc2)C(c2ccco2)C1 (stereo not drawn),22*,-23,13,-49,15,32*,60*
COc1ccc(C(C(=O)NC2CCCC2)N(C(=O)c2csnn2)C2CCCC2)cc1 (stereo not drawn),-2,-3,-12,-2,nt,nt,nt
N#Cc1cc(Oc2cccc3cccnc23)c(-n2nnc3ccccc32)cc1C#N,70*,19,87,-59,3,-11,-3
COc1ccc(-c2csc(NC(=O)c3ccccc3F)n2)cc1,4,0,10,1,nt,nt,nt
Cc1[nH]c2ccccc2c1/C=N/NC(=O)c1ccccc1,4,3,9,3,nt,nt,nt
O=[N+]([O-])/C=C\c1ccc(N2CCCC2)c(F)c1,31*,13,28,-14,13,77*,22*
CN(C)C(CNC(=O)c1c(F)cccc1Cl)c1ccco1 (stereo not drawn),-6,-12,5,-2,nt,nt,nt
Cc1ccc(-c2noc(CCC(=O)NCCCN3CCN(c4cccc(Cl)c4)CC3)n2)cc1,29*,-5,-1,6,-4,15,-1
COc1ccc(-n2nc(C(=O)NCC(=O)Nc3cccc(Cl)c3)c3ccccc3c2=O)cc1,-6,-5,11,5,nt,nt,nt
CCOc1ccc(-c2cc(N)n(S(=O)(=O)c3cccc4nsnc34)n2)cc1,22*,-1,-12,0,nt,-5,-5
CN(C)c1ccc(/C=C2\SC(=O)N(CCc3nnc(N)s3)C2=O)cc1,24*,5,24,-108,nt,22*,13*
O=C(COc1ccc([N+](=O)[O-])cc1)Nc1ccc(N2CCN(C(=O)c3ccco3)CC2)cc1,2,-5,-1,-2,nt,nt,nt
Nc1nnc(SCCOc2cccc(Br)c2)s1,-3,4,12,6,-12,nt,nt
COCCN(C(=O)CSc1nnc(-c2cccc(F)c2)n1N)c1c(N)n(CC(C)C)c(=O)[nH]c1=O,4,-2,13,-1,nt,nt,nt
CNc1ncnc2c1ncn2[C@H]1CN(Cc2ccc(Cl)cc2)C[C@@H](CO)O1,-5,nt,6,1,nt,nt,nt
CCNC(=O)NC(=O)C(C)N1C(=O)NC(c2ccccc2)(c2ccccc2)C1=O (stereo not drawn),+,-5,7,3,nt,0,-2
Cc1cccn2c(=O)c3cc(C(=O)NC4CCCC4)c(=N)n(CCCN4CCOCC4)c3nc12,-15,-7,13,-5,nt,nt,nt
COc1ccc(OC)c(CCNC(=O)c2ccc(CS(=O)Cc3ccc(Cl)cc3)o2)c1 (stereo not drawn),-1,4,6,3,nt,nt,nt
CCCn1c(/C=C/c2ccccc2)nc2ccccc21,0,-3,0,-3,0,nt,nt
Oc1ccc(-c2cnc3ccccc3n2)cc1,-19,6,-7,nt,nt,nt,nt
